The term IC50 denotes the point on the concentration scale where inhibition reaches its midpoint. By ED50 is commonly meant the midpoint of the dose-response relation. As a reminder, the EC50 is the midpoint of the concentration-response curve. The half-life is the time needed for the level to fall by half in the phase considered. One may read the Cmax as the highest concentration seen after dosing. As a reminder, the bioavailability is dose-corrected exposure relative to a reference, in per cent.

For series [1], the target named is T1, Sphingosine 1-phosphate receptor 1 (Homo sapiens, UniProt P21453). In words: Displacement of [33P]sphingosine 1 phosphate from human S1P1 receptor expressed in CHO cells. The class given is cell-based.
In series [2] the target is Sphingosine 1-phosphate receptor 5 (Homo sapiens, UniProt Q9H228). Description: Displacement of [33P]sphingosine 1 phosphate from human S1P5 receptor expressed in CHO cells. The class given is cell-based. The procedure, abridged:
(§1)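 Competition binding with [33P]-labeled S1P on membranes of CHO cells stably expressing each human S1P receptor. Values are the mean of n = 3 determinations.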

Series [3] relates to Mus musculus. In words: Decrease in peripheral blood lymphocytes in po dosed mouse after 3 hrs. The class given is functional. The procedure, abridged:
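Compound given orally to mice. Peripheral blood lymphocyte counts taken 3 h after dosing, expressed as average percent decrease in n = 3 animals versus controls (n = 3). ED50 from dose-titration.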

The target in series [4] is T2, Sphingosine 1-phosphate receptor 4 (Homo sapiens, UniProt O95977).
T2 sequence (O95977 whole entry): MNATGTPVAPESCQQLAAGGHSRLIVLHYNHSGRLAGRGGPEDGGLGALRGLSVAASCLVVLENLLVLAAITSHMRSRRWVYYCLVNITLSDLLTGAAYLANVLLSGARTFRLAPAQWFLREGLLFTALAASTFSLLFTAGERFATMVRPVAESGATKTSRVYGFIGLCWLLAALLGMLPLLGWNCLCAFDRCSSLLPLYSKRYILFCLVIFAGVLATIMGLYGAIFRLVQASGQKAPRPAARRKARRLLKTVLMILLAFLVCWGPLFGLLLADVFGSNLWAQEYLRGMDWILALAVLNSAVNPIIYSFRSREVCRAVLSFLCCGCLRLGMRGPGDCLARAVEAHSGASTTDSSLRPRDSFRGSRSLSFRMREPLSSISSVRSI
Description: Displacement of [33P]sphingosine 1 phosphate from human S1P4 receptor expressed in CHO cells. It is filed as cell-based. The procedure, abridged:
as §1

Series [5] deals with T1, Sphingosine 1-phosphate receptor 1. In words: Activity at human S1P1 receptor expressed in CHO cells by [35S]GTPgammaS binding assay. The class given is functional, cell-based. A digest of the protocol: (§2)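 Agonism measured as ligand-induced [35S]-GTPγS binding to membranes of CHO cells stably expressing the human S1P receptor.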
In general terms: Binding of GTPγS marks nucleotide exchange on a G protein.

A short description of series [6]: Half life in rat at 2 mg/kg, po and 1 mg/kg, iv. The class given is ADME, organism-based. Conditions: in vivo. A digest of the protocol: (§3)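 Rat PK at 2.0 mpk po and 1.0 mpk iv. Plasma compound levels measured.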
A short description of series [7]: Cmax in rat at 2 mg/kg, po and 1 mg/kg, iv. Particulars: in vivo. The class given is ADME, organism-based. A digest of the protocol: as §3
Series [8] is described as follows: Plasma clearance in rat at 2 mg/kg, po and 1 mg/kg, iv. The class given is ADME, organism-based. A digest of the protocol: as §3
Series [9] can be described thus: Bioavailability in rat at 2 mg/kg, po and 1 mg/kg, iv. It is filed as ADME, organism-based. Particulars: in vivo. The procedure, abridged: as §3
Series [10] concerns the target T3, Sphingosine 1-phosphate receptor 3 (Homo sapiens, UniProt Q99500). Description: Displacement of [33P]sphingosine 1 phosphate from human S1P3 receptor expressed in CHO cells. It is filed as cell-based.
Series [11] can be described thus: Volume of distribution at steady state in rat at 2 mg/kg, po and 1 mg/kg, iv. The class given is ADME, organism-based. Particulars: in vivo, read-out: Vdss.
The target in series [12] is Sphingosine 1-phosphate receptor 2 (Homo sapiens, UniProt O95136). Description: Displacement of [33P]sphingosine 1 phosphate from human S1P2 receptor expressed in CHO cells. It is filed as cell-based.
Series [13] in a line: Half life in rat. The class given is ADME, organism-based. Particulars: in vivo.
Series [14] can be described thus: Oral bioavailability in rat. The class given is ADME, organism-based. Particulars: in vivo.
Series [15] deals with T3, Sphingosine 1-phosphate receptor 3. Description: Activity at human S1P3 receptor expressed in CHO cells by [35S]GTP-gamma-S binding assay. It is filed as functional, cell-based. The procedure, abridged: as §2
The nature of series [16]: Half life in rhesus monkey at 1 mg/kg, po and 0.5 mg/kg, iv. Particulars: in vivo.
Series [17] can be described thus: Bioavailability in rhesus monkey at 1 mg/kg, po and 0.5 mg/kg, iv. Particulars: in vivo. The class given is ADME, organism-based, Macaca mulatta. A digest of the protocol: (§4)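 Single-dose PK at 1.0 mpk po and 0.5 mpk iv. Plasma compound levels measured.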
Series [18] can be described thus: Volume of distribution at steady state in rhesus monkey at 1 mg/kg, po and 0.5 mg/kg, iv. It is filed as ADME, organism-based, Macaca mulatta. Conditions: in vivo, read-out: Vdss.
The test system of series [19] is Canis familiaris. In words: Maximal decrease in peripheral blood lymphocyte in Beagle dog at 1 mg/kg, po after 24 hrs. Particulars: Canis lupus familiaris. The arrangement: dose 1 mg/kg. It is filed as functional, organism-based. A digest of the protocol:
(§5)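 Complete blood counts run alongside plasma concentrations after a single 1.0 mpk oral dose in beagle dog or rhesus monkey. Lymphocyte counts followed over time, with PBL lowering assessed at 24 h postdose.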

Series [20] is described as follows: Half life in Beagle dog at 1 mg/kg, po and 0.5 mg/kg, iv. Conditions: in vivo.
Series [21] has as its system Canis familiaris. In words: Cmax in Beagle dog at 1 mg/kg, po and 0.5 mg/kg, iv. It is filed as ADME, organism-based, Canis lupus familiaris. Particulars: in vivo. A digest of the protocol: as §4
The subject of series [22] is Canis familiaris. Description: Plasma clearance in Beagle dog at 1 mg/kg, po and 0.5 mg/kg, iv. It is filed as ADME, organism-based, Canis lupus familiaris. Particulars: in vivo. The procedure, abridged:
as §4

The nature of series [23]: Volume of distribution at steady state in Beagle dog at 1 mg/kg, po and 0.5 mg/kg, iv. Conditions: in vivo, read-out: Vdss. It is filed as ADME, organism-based, Canis lupus familiaris.
Series [24] concerns Rhesus monkey. Description: Maximal decrease in peripheral blood lymphocyte in rhesus monkey at 1 mg/kg, po after 24 hrs. The arrangement: dose 1 mg/kg. Conditions: Macaca mulatta. It is filed as functional, organism-based. The procedure, abridged: as §5
The nature of series [25]: Plasma clearance in rhesus monkey at 1 mg/kg, po and 0.5 mg/kg, iv. The class given is ADME, organism-based, Macaca mulatta. A digest of the protocol: as §4
A short description of series [26]: Cmax in rhesus monkey at 1 mg/kg, po and 0.5 mg/kg, iv. Conditions: in vivo. The class given is ADME, organism-based, Macaca mulatta. The procedure, abridged:
as §4

Series [27] in a line: Bioavailability in Beagle dog at 1 mg/kg, po and 0.5 mg/kg, iv. The class given is ADME, organism-based, Canis lupus familiaris. Conditions: in vivo. The procedure, abridged: as §4

Calls of active or inactive are those of the source.

Sphingosine 1-phosphate receptor 5, sequence (Q9H228 whole entry): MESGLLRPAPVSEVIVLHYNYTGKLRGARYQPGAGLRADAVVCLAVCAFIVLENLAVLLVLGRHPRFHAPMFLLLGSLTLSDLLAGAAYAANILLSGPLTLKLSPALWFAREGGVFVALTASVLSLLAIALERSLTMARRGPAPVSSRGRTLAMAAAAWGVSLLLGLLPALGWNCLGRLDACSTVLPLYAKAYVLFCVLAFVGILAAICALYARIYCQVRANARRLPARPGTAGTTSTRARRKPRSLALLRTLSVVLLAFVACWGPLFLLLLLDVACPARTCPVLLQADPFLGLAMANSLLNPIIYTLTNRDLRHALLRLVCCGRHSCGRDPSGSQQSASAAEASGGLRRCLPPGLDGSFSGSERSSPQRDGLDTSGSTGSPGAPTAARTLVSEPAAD
T3 sequence (Q99500 whole entry): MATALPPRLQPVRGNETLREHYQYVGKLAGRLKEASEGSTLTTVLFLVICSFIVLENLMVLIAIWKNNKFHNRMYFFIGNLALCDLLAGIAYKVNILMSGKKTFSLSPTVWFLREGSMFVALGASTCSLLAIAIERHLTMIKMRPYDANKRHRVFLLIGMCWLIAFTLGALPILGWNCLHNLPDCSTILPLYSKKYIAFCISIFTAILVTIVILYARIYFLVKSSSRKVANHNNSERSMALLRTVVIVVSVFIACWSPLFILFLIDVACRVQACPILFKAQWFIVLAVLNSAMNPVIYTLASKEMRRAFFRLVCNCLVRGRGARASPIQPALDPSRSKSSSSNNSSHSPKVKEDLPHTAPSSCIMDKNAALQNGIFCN
T1 sequence (P21453 whole entry): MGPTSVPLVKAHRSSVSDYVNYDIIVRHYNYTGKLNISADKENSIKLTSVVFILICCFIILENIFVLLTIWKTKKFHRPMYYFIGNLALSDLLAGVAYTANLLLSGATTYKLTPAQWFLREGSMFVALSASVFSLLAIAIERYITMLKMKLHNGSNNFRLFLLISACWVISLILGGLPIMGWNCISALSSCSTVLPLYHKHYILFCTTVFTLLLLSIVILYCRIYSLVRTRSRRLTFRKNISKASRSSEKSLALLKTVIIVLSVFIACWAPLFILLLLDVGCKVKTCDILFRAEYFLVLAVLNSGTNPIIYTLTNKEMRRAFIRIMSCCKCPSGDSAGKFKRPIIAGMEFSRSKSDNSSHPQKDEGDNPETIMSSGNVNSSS
Sphingosine 1-phosphate receptor 2, sequence (O95136 whole entry): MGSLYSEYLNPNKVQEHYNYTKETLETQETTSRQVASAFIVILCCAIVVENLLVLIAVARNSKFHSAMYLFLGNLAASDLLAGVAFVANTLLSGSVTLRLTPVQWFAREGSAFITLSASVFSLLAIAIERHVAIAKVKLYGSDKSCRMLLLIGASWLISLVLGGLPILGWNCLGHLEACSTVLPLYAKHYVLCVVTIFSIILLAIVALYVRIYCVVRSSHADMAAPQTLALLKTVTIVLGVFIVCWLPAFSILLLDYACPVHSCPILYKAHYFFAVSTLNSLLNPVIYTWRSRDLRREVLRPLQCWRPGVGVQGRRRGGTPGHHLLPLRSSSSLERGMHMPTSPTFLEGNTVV

On to `O=C(O)C1CN(Cc2ccc(OCc3cc(-c4ccccc4)c(C(F)(F)F)s3)c(Cl)c2)C1`, for which the IC50 is 3.2 nM (antagonist) in [1]; 18 nM (antagonist) in [2]; 1300 nM (antagonist) in series [4]; 2000 nM (antagonist) in series [10]; above 10000 nM in [12]. For the same compound, it took a dose of 0.54 mg/kg to reach the 50% effect level in series [3] (ED50). In series [5], the EC50 is listed as 1.4 nM (agonist). For the same compound, the half-life in [6] was 7 h. This compound also yielded a Cmax in [7] of 500 nM. This compound also registered a clearance in series [8] of 8.2 mL/min/kg. For the same compound, the bioavailability in series [9] was found to be 62%. Further, in series [11], the Vd was found to be 3.8 L/kg.
`CCCCCCCCCc1ccc(CN2CCC(C(=O)O)C2)cc1` (stereo unspecified): in series [13], the half-life was 0.9 h. In addition, the IC50 was 20 nM (antagonist) in series [1]; 29 nM (antagonist) in series [2]; 2500 nM (antagonist) in series [4]; 2100 nM (antagonist) in series [10]; above 10000 nM in series [12]. The compound also displayed an ED50 in series [3] of 23 mg/kg. The same compound gave a bioavailability in series [14] above 70%.
On to `CCCCCCCCc1ccc(CCC(N)(CO)CO)cc1` [FINGOLIMOD], for which the IC50 in [2] was 2100 nM (antagonist); in series [4], above 10000 nM; in series [10] it was above 10000 nM; in [12] it was above 10000 nM. Moreover, in [3], the median effective dose (ED50) worked out at 0.15 mg/kg.
On to `O=C(O)C1CN(Cc2ccc(-c3noc(-c4cc(-c5ccccc5)c(C(F)(F)F)s4)n3)cc2)C1`, for which the half-maximal inhibitory concentration (IC50) in series [1] was 8.3 nM (antagonist); in series [2], 16 nM (antagonist); in series [4] it was 10000 nM; in [10], 1000 nM (antagonist); in [12] it was above 10000 nM. In addition, the 50% effect level in series [3] (ED50) was put at a dose of 0.07 mg/kg. Moreover, the EC50 is on record as 0.2 nM (agonist) in series [5] and 17 nM (agonist) in series [15]. The half-life in [6] was 10.5 h. This compound had a Cmax in series [7] of 1300 nM. In [8], this compound had a clearance of 2.2 mL/min/kg. This compound also gave a bioavailability in series [9] of 64%. In addition, in [11], the Vd was found to be 1.9 L/kg.
Turning to `Cc1cc(CN2CC(C(=O)O)C2)ccc1OCc1cc(-c2ccccc2)c(C(F)(F)F)s1`, the half-life was 12.6 h in series [16], 8.9 h in series [6] and 22.3 h in series [20]. The IC50 in [1] was 1.8 nM (antagonist); in series [2], 13 nM (antagonist); in [4], 1500 nM (antagonist); in series [10], 7500 nM (antagonist); in series [12] it was above 10000 nM. Further, the 50% effect level in series [3] (ED50) was put at a dose of 0.18 mg/kg. In addition, the bioavailability was 96% in [17], 88% in series [9] and 100% in series [27]. Moreover, the EC50 in [5] is listed as 0.8 nM (agonist). For the same compound, the Cmax in series [7] turned out to be 500 nM; in [21], 3200 nM; in [26] it was 1800 nM. For the same compound, the Vd was 1.2 L/kg in [18], 0.9 L/kg in series [23] and 5.7 L/kg in series [11]. The clearance in [8] came to 8.2 mL/min/kg; in series [22], 0.5 mL/min/kg; in series [25] it was 1.3 mL/min/kg. The outcome in [19] and in series [24] was Active.
In the case of `CCCCCCCCCc1ccc(CN2CC(C(=O)O)C2)cc1`, the half-life in series [13] is 1.4 h. The IC50 is 18 nM (antagonist) in series [1]; 11 nM (antagonist) in series [2]; 5400 nM (antagonist) in series [4]; 4900 nM (antagonist) in series [10]; above 10000 nM in series [12]. In [3], the ED50 was found to be 5.2 mg/kg. Moreover, the bioavailability in series [14] is above 70%.
For the compound `O=C(O)C1CN(Cc2ccc(OCc3cc(-c4ccccc4)c(C(F)(F)F)s3)c(F)c2)C1`, the 50% inhibitory concentration (IC50) is 2.7 nM (antagonist) in series [1]; 41 nM (antagonist) in series [2]; 2700 nM (antagonist) in [4]; 2100 nM (antagonist) in series [10]; above 10000 nM in series [12]. The EC50 in series [5] is recorded as 1.3 nM (agonist).

The values are drawn from ChEMBL document CHEMBL1149292, “A rational utilization of high-throughput screening affords selective, orally bioavailable 1-benzyl-3-carboxyazetidine sphingosine-1-phosphate-1 receptor agonists” (J Med Chem, 2004).
